This note sets out measurements from ChEMBL document CHEMBL1128295 (J Med Chem, 1995).

One may read the pKb as −log10 of the Kb, conventionally taken in molar units. Low readings indicate a high Kb, high ones a low Kb.

For test [1], the target named is Histamine H1 receptor (Cavia porcellus) (UniProt P31389). As to the kind of experiment: The H1 receptor-mediated nature of the ileum contractionhas been verified by competition experiments with the H1 receptor antagonist mepyramine. In kind it is functional, tissue-based.
Sequence of Histamine H1 receptor (Cavia porcellus) (P31389 whole entry): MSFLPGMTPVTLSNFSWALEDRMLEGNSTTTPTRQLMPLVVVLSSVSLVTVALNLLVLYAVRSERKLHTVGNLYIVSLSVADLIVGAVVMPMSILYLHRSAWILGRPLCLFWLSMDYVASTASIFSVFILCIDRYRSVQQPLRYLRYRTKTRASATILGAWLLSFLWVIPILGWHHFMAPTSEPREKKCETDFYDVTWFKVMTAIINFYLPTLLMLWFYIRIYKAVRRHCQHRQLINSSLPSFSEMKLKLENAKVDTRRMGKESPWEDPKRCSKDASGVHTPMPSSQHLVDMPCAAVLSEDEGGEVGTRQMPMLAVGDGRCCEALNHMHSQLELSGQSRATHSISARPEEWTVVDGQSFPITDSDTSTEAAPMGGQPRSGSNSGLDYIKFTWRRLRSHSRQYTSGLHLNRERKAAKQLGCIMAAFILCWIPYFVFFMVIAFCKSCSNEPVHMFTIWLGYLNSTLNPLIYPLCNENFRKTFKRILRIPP
Test [2] shares this target. The experiment in a line: H1-Histamine receptor agonism on guinea pig ileum as intrinsic activity given as 1.0 with respect to histamine (paired 't'test; p>0.05). In kind it is functional, tissue-based.
For test [3] the target is unchanged. As to the kind of experiment: Contractile effect on isolated guinea pig ileal segments is a measure of H1 (histamine) receptor agonistic activity relative to histamine. In kind it is functional.
Test [4] has the same target. As to the kind of experiment: Contractile effects on guinea pig aorta as histamine H1 receptor agonism. In kind it is functional, tissue-based. Summed up: (§1)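 Endothelium-denuded 4–6 mm guinea pig thoracic aortic rings, isometric (preload 10 mN), modified Krebs-Henseleit, 37 °C, 95% O2/5% CO2. […] Cumulative curves with 30 μM corticosterone, 100 μM cimetidine, 0.1 μM (R,S)-propranolol and phentolamine present.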

Test [5] has the same target. The experiment in a line: H1-Histamine receptor agonism on Guinea pig aorta was evaluated as Intrinsic activity given as 1.0 with respect to histamine (paired 't'test;p>0.05). In kind it is functional, tissue-based. The gist of the method: as §1
The target is the same in test [6]. The experiment in a line: Contractile effect on isolated guinea pig aorta is a measure of H1 (histamine) receptor agonistic activity relative to histamine. In kind it is functional, tissue-based. The gist of the method:
as §1

Test [7] shares this target. As to the kind of experiment: Contractile effect on isolated guinea pig ileal segments by H1 (histamine) receptor agonism. In kind it is functional.
Test [8] is filed under the species Cavia porcellus. The experiment in a line: Relative activity with respect to Histamine on guinea pig ileum.. In kind it is functional. The gist of the method:
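Guinea pig ileum segments (either sex), 1.5 cm, mounted isotonically under 5 mN preload in Tyrode solution with 0.1 μM atropine, 95% O2/5% CO2 gassed, 37 °C. […] Potency is read from graphically analysed concentration–effect curves as geometric means.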

Molecules are shown by their SMILES.

Take `NCCc1nccs1`: the figures for the pKb in test [1] and in test [4] were 9.17 and 9.02, respectively. Besides, the Intrinsic activity in test [2] worked out at 1; in test [5] it was 1.02. The Relative activity in test [3] came to 45%; in test [6], 18%; in test [8], 20%. In addition, the pD2 in test [7] turned out to be 6.36.
